The values that follow come from ChEMBL document CHEMBL2150950, “Effect of 4-aryl-2-methyl-5-nitro-1,4-dihydropyridine-3-carboxylates on the guinea pig papillary muscle and isolated human vena saphena magna that is used for coronary artery bypass grafting” (2011).

The nature of test [1]: Ionotropic effect in guinea pig ventricle papillary muscles assessed as lengthening of 90% repolarized cardiac action potential duration time at 10^-6 M by microelectrode technique relative to untreated control (reference value: 209 to 222 APD50 ms) in presence of 1 x 10^-6 M IKr channel blocker Sotalol. In kind it is functional, Cavia porcellus.
Test [2] can be described thus: Ionotropic effect in guinea pig ventricle papillary muscles assessed as lengthening of 25% repolarized cardiac action potential duration time at 10^-7 M by microelectrode technique relative to untreated control (reference value: 120 to 131 APD25 ms) in presence of 3.1 x 10^-6 M inward rectifier current blocker BaCl2. The test is classed as functional, Cavia porcellus.

Test [3] is described as follows: Ionotropic effect in guinea pig ventricle papillary muscles assessed as lengthening of 10% repolarized cardiac action potential duration time at 10^-7 M by microelectrode technique relative to untreated control (reference value: 52 to 54 APD10 ms) in presence of 2 x 10^-5 M KATP channel blocker glibenclamide. In kind it is functional, Cavia porcellus.
A short description of test [4]: Ionotropic effect in guinea pig ventricle papillary muscles assessed as lengthening of […] cardiac action potential duration time at 10^-5 M by microelectrode technique relative to untreated control (reference value: 37 to 47 […] ms). In kind it is functional, Cavia porcellus, Papillary muscle.
Test [5] is described as follows: Ionotropic effect in guinea pig ventricle papillary muscles assessed as lengthening of 50% repolarized cardiac action potential duration time at 10^-5 M by microelectrode technique relative to untreated control (reference value: 132 to 176 APD50 ms). In kind it is functional, Cavia porcellus, Papillary muscle.
A short description of test [6]: Ionotropic effect in guinea pig ventricle papillary muscles assessed as lengthening of 90% repolarized cardiac action potential duration time at 10^-4 M by microelectrode technique relative to untreated control (reference value: 132 to 176 APD50 ms). In kind it is functional, Cavia porcellus, Papillary muscle.
Test [7] in a line: Ionotropic effect in guinea pig ventricle papillary muscles assessed as lengthening of 25% repolarized cardiac action potential duration time at 10^-4 M by microelectrode technique relative to untreated control (reference value: 120 to 131 APD25 ms) in presence of 2 x 10^-5 M KATP channel blocker glibenclamide. The test is classed as functional, Cavia porcellus.
Test [8] is described as follows: Ionotropic effect in guinea pig right ventricle papillary muscles assessed as contraction force at 10^-7 M by force transduction assay relative to untreated control (reference value: 100%) in presence of 3.1 x 10^-6 M inward rectifier current blocker BaCl2. In kind it is functional, Cavia porcellus, Heart right ventricle.
Test [9] in a line: Ionotropic effect in guinea pig right ventricle papillary muscles assessed as contraction force at 10^-7 M by force transduction assay relative to untreated control (reference value: 100%) in presence of 1 x 10^-6 M IKr channel blocker Sotalol. In kind it is functional, Cavia porcellus, Heart right ventricle.
Test [10] is described as follows: Ionotropic effect in guinea pig ventricle papillary muscles assessed as lengthening of 90% repolarized cardiac action potential duration time at 10^-5 M by microelectrode technique relative to untreated control (reference value: 209 to 222 APD50 ms) in presence of 1 x 10^-6 M IKr channel blocker Sotalol. In kind it is functional, Cavia porcellus.
Test [11] in a line: Ionotropic effect in guinea pig ventricle papillary muscles assessed as lengthening of 25% repolarized cardiac action potential duration time at 10^-7 M by microelectrode technique relative to untreated control (reference value: 84 to 104 APD25 ms). The test is classed as functional, Cavia porcellus, Papillary muscle.
A short description of test [12]: Ionotropic effect in guinea pig ventricle papillary muscles assessed as lengthening of 25% repolarized cardiac action potential duration time at 10^-5 M by microelectrode technique relative to untreated control (reference value: 120 to 131 APD25 ms) in presence of 2 x 10^-5 M KATP channel blocker glibenclamide. In kind it is functional, Cavia porcellus.
The nature of test [13]: Ionotropic effect in guinea pig right ventricle papillary muscles assessed as contraction force at 10^-7 M by force transduction assay relative to untreated control (reference value: 100%) in presence of 2 x 10^-5 M KATP channel blocker glibenclamide. The test is classed as functional, Cavia porcellus, Heart right ventricle.
A short description of test [14]: Ionotropic effect in guinea pig right ventricle papillary muscles assessed as contraction force at 10^-4 M by force transduction assay relative to untreated control (reference value: 100%) in presence of 2 x 10^-5 M KATP channel blocker glibenclamide. The test is classed as functional, Cavia porcellus, Heart right ventricle.
The nature of test [15]: Ionotropic effect in guinea pig ventricle papillary muscles assessed as lengthening of 25% repolarized cardiac action potential duration time at 10^-6 M by microelectrode technique relative to untreated control (reference value: 120 to 131 APD25 ms) in presence of 3.1 x 10^-6 M inward rectifier current blocker BaCl2. The test is classed as functional, Cavia porcellus.
Test [16] is described as follows: Ionotropic effect in guinea pig ventricle papillary muscles assessed as lengthening of 10% repolarized cardiac action potential duration time at 10^-4 M by microelectrode technique relative to untreated control (reference value: 52 to 54 APD10 ms) in presence of 3.1 x 10^-6 M inward rectifier current blocker BaCl2. In kind it is functional, Cavia porcellus.
A short description of test [17]: Ionotropic effect in guinea pig ventricle papillary muscles assessed as lengthening of 10% repolarized cardiac action potential duration time at 10^-4 M by microelectrode technique relative to untreated control (reference value: 52 to 54 APD10 ms) in presence of 2 x 10^-5 M KATP channel blocker glibenclamide. In kind it is functional, Cavia porcellus.
Test [18] is described as follows: Ionotropic effect in guinea pig ventricle papillary muscles assessed as lengthening of 50% repolarized cardiac action potential duration time at 10^-6 M by microelectrode technique relative to untreated control (reference value: 132 to 176 APD50 ms). The test is classed as functional, Cavia porcellus, Papillary muscle.
Test [19] is described as follows: Ionotropic effect in guinea pig ventricle papillary muscles assessed as lengthening of 10% repolarized cardiac action potential duration time at 10^-5 M by microelectrode technique relative to untreated control (reference value: 52 to 54 APD10 ms) in presence of 3.1 x 10^-6 M inward rectifier current blocker BaCl2. In kind it is functional, Cavia porcellus.
Test [20] can be described thus: Vasodilatory activity in human vena saphena magna assessed as reduction in phenylephrine-induced smooth muscle contraction at 0.1 uM. In kind it is functional. Set-up: scale not given: the % may be the effect or the level left. Summed up:
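Saphenous vein rings came from 37 CABG patients. They were bathed in Tyrode's solution (mM: NaCl 137, KCl 5.4, CaCl2 1.8, MgCl2 0.9, Tris HCl 10, glucose 5; pH 7.4), equilibrated 45–60 min and washed every 15 min. Rings were precontracted with 10^-4 M phenylephrine, then given cumulative test agent at 10^-7 to 10^-4 M. Isometric relaxation was recorded, as means ± SE.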

Test [21] is described as follows: Ionotropic effect in guinea pig ventricle papillary muscles assessed as lengthening of 90% repolarized cardiac action potential duration time at 10^-4 M by microelectrode technique relative to untreated control (reference value: 209 to 222 APD50 ms) in presence of 1 x 10^-6 M IKr channel blocker Sotalol. In kind it is functional, Cavia porcellus.
Test [22] is described as follows: Ionotropic effect in guinea pig ventricle papillary muscles assessed as lengthening of 50% repolarized cardiac action potential duration time at 10^-4 M by microelectrode technique relative to untreated control (reference value: 132 to 176 APD50 ms). The test is classed as functional, Cavia porcellus, Papillary muscle.
Test [23] is described as follows: Ionotropic effect in guinea pig ventricle papillary muscles assessed as lengthening of 50% repolarized cardiac action potential duration time at 10^-5 M by microelectrode technique relative to untreated control (reference value: 180 to 192 APD50 ms) in presence of 2 x 10^-5 M KATP channel blocker glibenclamide. In kind it is functional, Cavia porcellus.

As to `CCCOCCOC(=O)C1=C(C)NC=C([N+](=O)[O-])C1c1ccccc1OC(F)F` (stereo not drawn), the Time amounted to 224 ms in test [1]; 146.5 ms in test [2]; 59.5 ms in [3]; 46 ms in [4]; 205.8 ms in test [5]; 256 ms in test [6]. Further, the Time in [7] is 164.8 ms; in test [10] it was 227.7 ms; in [11], 112.7 ms; in [12], 155 ms; in test [15], 149.7 ms; in test [16], 61.36 ms. In addition, the Time in [17] turned out to be 65 ms; in [18], 196 ms; in test [19] it was 63.4 ms; in test [21] it was 250.8 ms; in test [22], 222 ms; in test [23], 235 ms. Besides, the Activity turned out to be 111.4% in test [8]; 85% in [9]; 103% in test [13]; 211% in test [14]; 26% in [20].
